# Assay outcomes (PubChem)
# Compounds with a hit are over-represented: about 3.7% of the library has one in this group of screens.
# KCNK3 inh: human KCNK3 channel inhibitors, primary screen, CHO cells, FluxOR thallium flux, B-score | Potassium channel subfamily K member 3 (Homo sapiens), O14649 | FluxOR fluorescence; stronger effect = lower value | 340,000 tested, 0.84% active | B-score at 10 µM | AID 602410, 2012;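 active means B-score under library mean minus 4 SD, starting fluorescence ratio at most library mean plus 5 SD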;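 further: more negative B-score means stronger inhibition of thallium flux through KCNK3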
# KCNQ1 act: potentiators or activators of KCNQ1 channel, primary screen, cell-based, thallium flux, high-throughput | Potassium voltage-gated channel subfamily KQT member 1 (Homo sapiens), P51787 | 310,000 tested, 0.35% active | B-score at 10 µM | CHO-K1 KCNQ1, thallium flux FluxOR fluorescence; stronger effect = higher value;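 active means fluorescence ratio B-score, a plate-corrected score, at least three library SD, with initial intensity B-score within 5 SD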
#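 System: Stable KCNQ1 CHO-K1 line | Incubation: 90 min dye loading and 20 min compound exposure, both at room temperature | Measure: Ratio B score | Medium: Assay buffer for compound exposure, DMSO matched across wells | Compound dosing: Single-concentration screen | Probe or stimulus: K+/Tl+ depolarizing stimulus | Measured by: Kinetic FluxOR fluorescence, 10 s baseline plus 110 s post-stimulus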
# KCNQ1 inh: inhibitors of human KCNQ1 channel, primary screen, cell-based, thallium flux, high-throughput. B-score at 10 µM. AID 2642, 2010. 310,000 tested, 1.3% active. CHO-K1 KCNQ1, FluxOR thallium flux fluorescence; stronger effect = higher value;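 active means compounds whose thallium flux B-score, printed positive for inhibition, exceeds three library SD while starting fluorescence stays within three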;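 further: channel opened by potassium depolarization with thallium stimulus after 20 min compound exposure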
# Kir21 inh: inhibitors of mouse Kir2.1 inward-rectifier potassium channel; 310,000 tested, 0.85% active; B-score at 10 µM; Inward rectifier potassium channel 2 (Mus musculus), P35561; AID 1672, 2009; HEK293-Kir2.1, FluxOR thallium flux fluorescence; stronger effect = lower value;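 active means fluorescence ratio B-score at or below minus 3 SD of library scores, with starting-brightness B-score within 2 SD, cut at about -4.2 in these data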;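 further: channel flux triggered by added potassium and thallium sulfate stimulus; B-score of peak minus minimum fluorescence over baseline after thallium stimulus; more negative B-score means stronger Kir2.1 block with less thallium influx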
# hERG rescue: hERG rescue from dofetilide block, primary screen, cell-based, CHO-hERG, FluxOR thallium flux, dofetilide IC70; activation (rescue from dofetilide block), less the hit threshold, % at 10 µM; AID 1511, 2009; 310,000 tested, 0.51% active; Voltage-gated inwardly rectifying potassium channel KCNH2 (Homo sapiens), Q12809; dofetilide IC70 present;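 active means activation above the mean of controls blocked by dofetilide plus 5 SD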;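 further: thallium influx through hERG after potassium depolarization seen as dye fluorescence rise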
# KCNK9 inh: KCNK9 potassium channel inhibitors, primary screen, HEK293 cells, thallium flux. Potassium channel subfamily K member 9 (Homo sapiens), Q9NPC2. FluxOR thallium flux fluorescence; stronger effect = lower value. B-score at 10 µM. 310,000 tested, 1.2% active. AID 488922, 2010;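 active means ratio B-score over 3 SD below the library mean, with starting fluorescence within 5 SD of its mean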;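 further: negative B-score means less thallium flux so channel inhibition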
# Target sequence (Q9NPC2 whole entry, looked up): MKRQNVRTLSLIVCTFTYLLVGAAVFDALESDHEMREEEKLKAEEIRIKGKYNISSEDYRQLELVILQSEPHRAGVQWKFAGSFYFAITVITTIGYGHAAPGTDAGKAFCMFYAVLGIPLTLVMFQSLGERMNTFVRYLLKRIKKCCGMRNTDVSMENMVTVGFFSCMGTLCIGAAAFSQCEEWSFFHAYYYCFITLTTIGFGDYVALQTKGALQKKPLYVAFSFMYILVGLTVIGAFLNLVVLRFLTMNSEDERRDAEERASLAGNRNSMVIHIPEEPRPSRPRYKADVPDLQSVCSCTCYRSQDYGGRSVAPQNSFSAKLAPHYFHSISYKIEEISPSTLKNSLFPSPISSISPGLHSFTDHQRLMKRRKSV
# Numbers without * were called inactive; i = inactive; . = no result shown.
SMILES,KCNK3 inh,KCNQ1 act,KCNQ1 inh,Kir21 inh,hERG rescue,KCNK9 inh
CC(=O)Nc1cccc(-c2nc3ccc(NC(C)=O)cc3[nH]2)c1,i,i,i,-1.8,-4,i
CC1(CCC(=O)N2CCCC(N3CCN(c4ccc(F)cc4)CC3)C2)CC1 (centres undefined),i,i,i,-0.48,-9,i
COc1ccc(-c2nn(-c3ccccc3)cc2/C=C/C(=O)NCCCn2ccnc2)cc1OC,i,i,7*,-2.9,-36,i
CCCCNCC#CCOc1cc(C)ccc1C(C)C,i,i,i,-4.7*,-24,i
Cn1c(=O)c2cc3ccccc3nc2n(C)c1=O,i,i,i,0.42,-1,i
COc1cc(C(=O)NNC(=O)c2cc(C)[nH]n2)cc(OC)c1OC,i,i,i,-0.8,-11,i
CCOC(=O)C1=C(COc2ccccc2)NC(=O)NC1c1ccc2ccccc2c1 (centres undefined),.,i,i,-0.38,-5,i
O=C(CCNC(=O)c1ccccc1Cl)Nc1cc(S(=O)(=O)N2CCOCC2)ccc1N1CCCC1,i,i,i,0.8,-10,i
COc1ccc(CCNC(=O)CSc2nc(-c3ccco3)cc(C(F)(F)F)n2)cc1,i,i,i,-1.2,-2,i
Cc1ccc(-c2ocnc2C(=O)Nc2ccccc2NC(=O)c2ccccn2)cc1,i,i,i,1.9,-7,i
CC(=O)Nc1sc(NC(=O)c2ccccc2)nc1-c1cccs1,i,i,i,0.73,5.5*,i
CCOC1(c2ccccc2)OC(=O)c2ccccc21 (centres undefined),i,i,i,-1.3,-3,i
O=C(Nc1cccc(NC(=O)c2ccc(-c3cccc(Br)c3)o2)c1)c1ccco1,i,i,i,-0.96,-27,-12*
CC1CCCN(C(=O)c2ccc(OC3CCN(CCc4ccccc4)CC3)cc2)C1 (centres undefined),i,i,i,-4.5*,-7,i
O=C(NC(=S)N1CCN(c2nc(-c3ccccc3)cs2)CC1)c1cncc(Br)c1,i,56*,i,-0.57,89*,i
Cc1ccc(NC(=O)CNc2cc(S(=O)(=O)N3CCOCC3)ccc2N2CCOCC2)cc1S(=O)(=O)N(C)C,i,.,.,.,.,.
Cc1ccc(C(=O)NC(=S)N(C)C2CCCCC2)cc1,i,17*,i,1.2,15*,i
CN(C)c1ccc(C=c2c3ccccc3n3c2cc(-c2ccccc2)[n+]3C)cc1,-15*,.,.,.,.,.
O=C(CC1C[C@H](C(=O)N2CCOCC2)[C@@]2(CCC3CCCC3)c3[nH]c4ccccc4c3CCN2C1=O)NCc1cccc(C(F)(F)F)c1 (some centres undefined),i,.,.,.,.,.
CCN(CC)c1ccc2cc(-c3nc4ccccc4[nH]3)c(=O)oc2c1,i,i,27*,-8.3,-53,i
CC(C)Sc1ccc([N+](=O)[O-])cc1C(=O)Nc1ccncc1,i,i,i,0.89,-9,i
CC1CCCN(CCOCCOc2ccc(Br)cc2Cl)C1 (centres undefined),i,i,i,-1.3,-10,i
COc1ccc(CCn2c(S)nc3ccccc3c2=O)cc1,i,8*,i,0.06,4,i
CCSc1nc(C2CC2)cc(-c2cccs2)c1C#N,i,i,i,-0.29,-7,-6.8*
N#C/C(=C\c1ccc(N2CCOCC2)o1)C(=O)NCC1CCCO1 (centres undefined),i,i,9*,-4.4,-17,i
SMILES,KCNK3 inh,KCNQ1 act,KCNQ1 inh,Kir21 inh,hERG rescue,KCNK9 inh
COC(=O)C1CCN(C(=O)c2cc(-c3ccc(Cl)s3)nc3ccccc23)CC1,-9.1*,.,.,.,.,.
Cc1ccc(NC(=Nc2ccc(Br)cc2)N2CCOCC2)cc1C,i,i,6*,-3.8,-10,i
COC(=O)c1sccc1NC(=S)NCc1ccc(Cl)cc1,i,i,i,0.09,14*,i
O=[N+]([O-])c1ccccc1OCCNCc1ccccc1,i,i,i,-1.8,7.2*,i
CC1CC(C)(C)CC2(C1)NC(=O)N(CC(=O)N1CCN(Cc3ccc(C#N)cc3)CC1)C2=O (centres undefined),i,.,.,.,.,.
O=C(CN1CCN(c2ccccc2)CC1)N1N=CCC1c1ccccc1 (centres undefined),i,i,i,2.6,-9,i
Cc1cccc(NCc2ccc(O)c3ncccc23)c1C,i,i,i,0.55,-10,i
Cn1cc(CNCCN2CCCCC2=O)c(-c2cccc(Cl)c2)n1,i,i,i,-0.78,-10,i
CCCCN(c1ccccc1)S(=O)(=O)N(C)C,i,i,i,-5.1*,-9,i
Cn1c2ccc(F)cc2c2nnc(SCC(=O)Nc3cccc(O)c3)nc21,i,i,i,1.2,5.2*,i
CC(=O)Nc1ccc(/C=C2\Sc3ccccc3C2=O)cc1,i,i,i,0.31,-7,i
COCCn1cnnc1SCC(=O)Nc1cccc(S(=O)(=O)N(C)c2ccccc2)c1,i,i,i,-0.45,-8,i
O=C(Nc1cccc(-c2nc3ccccc3s2)c1)c1cc(-n2cnnc2)ccc1Cl,i,i,6*,1.6,-18,i
CCC(C)NC(=O)c1ccccc1NC(=O)/C(=C/c1ccc(OC)cc1)c1ccccc1 (centres undefined),i,i,7*,-0.01,-14,i
CC1(C)Nc2ccc(O)cc2-c2c1ssc2=S,i,i,i,-12*,-8,i
CC(C)Nc1nnc(SCC(=O)N2CCN(C(=O)c3ccco3)CC2)s1,i,.,.,.,.,.
Clc1cccc(CN2CCc3c([nH]c4ccccc34)C2)c1,i,i,i,-2.8,-10,i
COc1ccccc1OCC(=O)N(Cc1nnc(-c2ccccc2Cl)o1)C1CC1,i,i,i,-1.4,-13,i
CC1CCCC(C)N1CC(C)(C)NS(=O)(=O)c1ccc(Cl)cc1 (centres undefined),i,i,i,-0.61,-13,i
